Our source for the Ki and inhibition values is ChEMBL document CHEMBL2311331, “Selective and potent adenosine A3 receptor antagonists by methoxyaryl substitution on the N-(2,6-diarylpyrimidin-4-yl)acetamide scaffold” (Eur J Med Chem, 2013).

What is called Ki is a dissociation constant, usually derived from enzyme kinetics or from competition with a known ligand. A high value points to a looser hold on the target. The inhibition is the share of the control response that was lost under treatment. High values mean strong suppression, low ones little suppression.

In the first experiment the target is T1, Adenosine receptor A2a (Homo sapiens, UniProt P29274). The experiment in a line: Displacement of [3H]4-(2-[7-Amino-2-(2-furyl) [1,2,4]triazolo[2,3-alpha] [1,3,5]triazin-5-ylamino]ethyl)phenol from human adenosine A2A receptor expressed in human HeLa cells. It is filed as cell-based.
T1 sequence (P29274 whole entry): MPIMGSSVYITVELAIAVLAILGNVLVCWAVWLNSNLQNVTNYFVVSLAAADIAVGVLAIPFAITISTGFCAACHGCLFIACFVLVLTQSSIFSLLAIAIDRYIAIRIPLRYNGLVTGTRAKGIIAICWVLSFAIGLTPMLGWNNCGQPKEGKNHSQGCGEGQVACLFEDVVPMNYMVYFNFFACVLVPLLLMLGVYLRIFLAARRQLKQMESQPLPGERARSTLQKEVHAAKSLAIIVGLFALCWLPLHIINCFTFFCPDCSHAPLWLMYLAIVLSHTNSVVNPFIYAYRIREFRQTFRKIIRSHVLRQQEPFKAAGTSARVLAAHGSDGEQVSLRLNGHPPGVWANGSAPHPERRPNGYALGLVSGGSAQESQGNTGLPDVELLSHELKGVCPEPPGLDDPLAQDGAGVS
Settings: not given
In general terms: Displacement assays read how much labelled ligand stays bound in the presence of the test substance.
For `COc1cccc(-c2cc(NC(C)=O)nc(-c3cccc(OC)c3OC)n2)c1OC`, affinity was put at a Ki of 375 nM.

The compound `COc1cccc(-c2cc(NC(C)=O)nc(-c3cccc(OC)c3)n2)c1` came in with a Ki of 49.4 nM.

Another experiment concerns the target T2, Adenosine receptor A2b (Homo sapiens, UniProt P29275).
T2 sequence (P29275 whole entry): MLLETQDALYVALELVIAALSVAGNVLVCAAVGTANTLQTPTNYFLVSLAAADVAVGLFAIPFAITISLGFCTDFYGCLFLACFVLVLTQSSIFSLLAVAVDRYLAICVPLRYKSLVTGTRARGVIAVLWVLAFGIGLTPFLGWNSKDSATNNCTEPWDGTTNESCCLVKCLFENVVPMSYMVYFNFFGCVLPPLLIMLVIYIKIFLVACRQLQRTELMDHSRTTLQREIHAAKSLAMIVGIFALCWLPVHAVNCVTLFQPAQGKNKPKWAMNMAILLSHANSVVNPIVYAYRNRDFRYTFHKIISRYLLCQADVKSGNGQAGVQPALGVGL
The experiment in a line: Displacement of [3H]DPCPX from human adenosine A2B receptor expressed in HEK-293 cells. The experiment is classed as cell-based, HEK293.
Settings: not given
`COc1cccc(-c2cc(NC(C)=O)nc(-c3cccc(OC)c3OC)n2)c1OC` had an inhibition constant Ki of 494 nM.

For `COc1cccc(-c2cc(NC(C)=O)nc(-c3cccc(OC)c3)n2)c1`, the affinity corresponds to a Ki of 67.5 nM.

Another experiment concerns the target T3, Adenosine receptor A1 (Homo sapiens) (UniProt P30542).
T3 sequence (whole entry): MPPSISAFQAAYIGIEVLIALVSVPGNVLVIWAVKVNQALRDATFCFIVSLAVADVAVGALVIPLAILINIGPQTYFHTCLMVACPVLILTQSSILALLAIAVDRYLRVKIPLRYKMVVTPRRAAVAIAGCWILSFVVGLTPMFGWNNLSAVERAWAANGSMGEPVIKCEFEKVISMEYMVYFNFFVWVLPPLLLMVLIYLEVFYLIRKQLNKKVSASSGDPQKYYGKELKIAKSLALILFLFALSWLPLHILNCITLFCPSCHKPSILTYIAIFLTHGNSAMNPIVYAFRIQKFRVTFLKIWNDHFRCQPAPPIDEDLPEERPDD
The experiment in a line: Displacement of [3H]DPCPX from human adenosine A1 receptor expressed in CHO cells at 1 uM. The experiment is classed as cell-based.
Settings: not given
Summed up: (§1)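 Specific radioligand binding measured in the presence of a single test concentration, 1 µM, at each receptor/cell system (A1 CHO with [3H]DPCPX; A2A HeLa with triazolotriazine phenol tracer; A2B HEK-293 with [3H]DPCPX; A3 HeLa with [3H]NECA). Reported as percent displacement of specific binding, n = 2.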
The compound `CCOc1ccc(-c2cc(NC(C)=O)nc(-c3ccc(OCC)cc3)n2)cc1` registered an inhibition of 12%.

`COc1cccc(-c2cc(NC(C)=O)nc(-c3cccc(OC)c3OC)n2)c1OC`: the inhibition came out at 10%.

Turning to `COc1cc(-c2cc(NC(C)=O)nc(-c3cc(OC)c(OC)c(OC)c3)n2)cc(OC)c1OC`, the inhibition came out at 14%.

`CC(=O)Nc1cc(-c2ccc(OC(F)(F)F)cc2)nc(-c2ccc(OC(F)(F)F)cc2)n1` returned an inhibition of 8%.

Compound `COc1ccc(/C=C/c2cc(NC(C)=O)nc(/C=C/c3ccc(OC)cc3)n2)cc1` displayed an inhibition of 16%.

As to `COc1ccc(-c2cc(NC(C)=O)nc(-c3ccc(OC)cc3)n2)cc1`, the inhibition turned out to be 2%.

Turning to `COc1cccc(OC)c1-c1cc(NC(C)=O)nc(-c2c(OC)cccc2OC)n1`, the inhibition was found to be 4%.

With `COc1ccc(OC)c(-c2cc(NC(C)=O)nc(-c3cc(OC)ccc3OC)n2)c1`, the inhibition is 4%.

`COc1ccc(-c2cc(NC(C)=O)nc(-c3ccc(OC)c(OC)c3)n2)cc1OC` yielded an inhibition of 10%.

As for `COc1cc(OC)cc(-c2cc(NC(C)=O)nc(-c3cc(OC)cc(OC)c3)n2)c1`, the inhibition is 15%.

Compound `COc1ccc(-c2cc(NC(C)=O)nc(-c3ccc(OC)cc3OC)n2)c(OC)c1` showed an inhibition of 3%.

In turn, `COc1ccccc1-c1cc(NC(C)=O)nc(-c2ccccc2OC)n1` displayed an inhibition of 4%.

Another experiment addresses T4, Adenosine receptor A1 (Homo sapiens, UniProt P30542).
T4 sequence (P30542 whole entry): T3 sequence (whole entry)
Put plainly: Displacement of [3H]DPCPX from human adenosine A1 receptor expressed in CHO cells. It is filed as cell-based.
Settings: not given
In the case of `CC(=O)Nc1cc(-c2ccc3c(c2)OCO3)nc(-c2ccc3c(c2)OCO3)n1`, the Ki was determined as 17 nM.

`COc1cccc(-c2cc(NC(C)=O)nc(-c3cccc(OC)c3)n2)c1` showed an inhibition constant Ki of 22.6 nM.

A further experiment concerns the target T5, Adenosine receptor A3 (Homo sapiens, UniProt P0DMS8).
T5 sequence (P0DMS8 whole entry): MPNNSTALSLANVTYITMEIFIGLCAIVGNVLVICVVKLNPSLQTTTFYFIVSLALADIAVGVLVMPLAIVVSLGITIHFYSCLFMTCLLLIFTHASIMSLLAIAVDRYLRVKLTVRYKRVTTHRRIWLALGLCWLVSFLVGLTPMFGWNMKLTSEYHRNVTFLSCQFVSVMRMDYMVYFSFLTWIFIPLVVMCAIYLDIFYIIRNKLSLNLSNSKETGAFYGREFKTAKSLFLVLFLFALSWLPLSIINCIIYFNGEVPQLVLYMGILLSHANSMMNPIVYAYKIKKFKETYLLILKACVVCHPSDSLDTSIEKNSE
Put plainly: Displacement of [3H]NECA from human adenosine A3 receptor expressed in human HeLa cells.
Settings: not given
The experiment is classed as cell-based.
The compound `CCOc1ccc(-c2cc(NC(C)=O)nc(-c3ccc(OCC)cc3)n2)cc1` came in with an inhibition constant (Ki) of 40.2 nM.

`COc1cccc(-c2cc(NC(C)=O)nc(-c3cccc(OC)c3OC)n2)c1OC` had a Ki of 42.4 nM.

`COc1cc(-c2cc(NC(C)=O)nc(-c3cc(OC)c(OC)c(OC)c3)n2)cc(OC)c1OC` showed an inhibition constant Ki of 26.1 nM.

As for `CC(=O)Nc1cc(-c2ccc(OC(F)(F)F)cc2)nc(-c2ccc(OC(F)(F)F)cc2)n1`, the Ki was 389 nM.

Compound `COc1ccc(/C=C/c2cc(NC(C)=O)nc(/C=C/c3ccc(OC)cc3)n2)cc1` came in with a Ki of 513 nM.

As for `COc1cccc(-c2cc(NC(C)=O)nc(-c3cccc(OC)c3)n2)c1`, the inhibition constant Ki came out at 2.8 nM.

As to `COc1ccc(OC)c(-c2cc(NC(C)=O)nc(-c3cc(OC)ccc3OC)n2)c1`, the affinity, expressed as Ki, was 6.3 nM.

Consider `COc1ccc(-c2cc(NC(C)=O)nc(-c3ccc(OC)c(OC)c3)n2)cc1OC`, for which the inhibition constant (Ki) was determined as 5.2 nM.

The compound `COc1cc(OC)cc(-c2cc(NC(C)=O)nc(-c3cc(OC)cc(OC)c3)n2)c1` yielded an inhibition constant Ki of 55 nM.

The target in the next experiment is T6, Adenosine receptor A2b (Homo sapiens) (UniProt P29275).
T6 sequence (whole entry): T2 sequence (P29275 whole entry)
Put plainly: Displacement of [3H]DPCPX from human adenosine A2B receptor expressed in HEK-293 cells at 1 uM. It is filed as cell-based. As to conditions: HEK293. Summed up: as §1
Take `CC(=O)Nc1cc(-c2ccc3c(c2)OCO3)nc(-c2ccc3c(c2)OCO3)n1`: the inhibition stood at 6%.

As for `CCOc1ccc(-c2cc(NC(C)=O)nc(-c3ccc(OCC)cc3)n2)cc1`, the inhibition came to 1%.

Compound `COc1cc(-c2cc(NC(C)=O)nc(-c3cc(OC)c(OC)c(OC)c3)n2)cc(OC)c1OC` registered an inhibition of 1%.

`CC(=O)Nc1cc(-c2ccc(OC(F)(F)F)cc2)nc(-c2ccc(OC(F)(F)F)cc2)n1` returned an inhibition of 4%.

`COc1ccc(/C=C/c2cc(NC(C)=O)nc(/C=C/c3ccc(OC)cc3)n2)cc1` showed an inhibition of 2%.

Take `COc1ccc(-c2cc(NC(C)=O)nc(-c3ccc(OC)cc3)n2)cc1`: the inhibition amounted to 2%.

`COc1cccc(OC)c1-c1cc(NC(C)=O)nc(-c2c(OC)cccc2OC)n1` came in with an inhibition of 3%.

In turn, `CC(=O)Nc1cc(-c2ccccc2)nc(-c2ccccc2)n1` came in with an inhibition of 22%.

`COc1ccc(OC)c(-c2cc(NC(C)=O)nc(-c3cc(OC)ccc3OC)n2)c1` showed an inhibition of 1%.

Take `COc1ccc(-c2cc(NC(C)=O)nc(-c3ccc(OC)c(OC)c3)n2)cc1OC`: the inhibition is 2%.

With `COc1cc(OC)cc(-c2cc(NC(C)=O)nc(-c3cc(OC)cc(OC)c3)n2)c1`, the inhibition was 1%.

`COc1ccc(-c2cc(NC(C)=O)nc(-c3ccc(OC)cc3OC)n2)c(OC)c1` came in with an inhibition of 7%.

In turn, `COc1ccccc1-c1cc(NC(C)=O)nc(-c2ccccc2OC)n1` registered an inhibition of 7%.

Another experiment addresses T7, Adenosine receptor A3 (Homo sapiens) (UniProt P0DMS8).
T7 sequence (whole entry): T5 sequence (P0DMS8 whole entry)
The experiment in a line: Displacement of [3H]NECA from human adenosine A3 receptor expressed in human HeLa cells at 1 uM. It is filed as cell-based.
Settings: not given
Summed up:
as §1
Compound `COc1cccc(OC)c1-c1cc(NC(C)=O)nc(-c2c(OC)cccc2OC)n1` displayed an inhibition of 4%.

Another experiment has as its target T1, Adenosine receptor A2a. Put plainly: Displacement of [3H]4-(2-[7-Amino-2-(2-furyl) [1,2,4]triazolo[2,3-alpha] [1,3,5]triazin-5-ylamino]ethyl)phenol from human adenosine A2A receptor expressed in human HeLa cells at 1 uM. The experiment is classed as cell-based.
Settings: not given
Summed up: as §1
In turn, `CCOc1ccc(-c2cc(NC(C)=O)nc(-c3ccc(OCC)cc3)n2)cc1` displayed an inhibition of 2%.

As to `COc1cc(-c2cc(NC(C)=O)nc(-c3cc(OC)c(OC)c(OC)c3)n2)cc(OC)c1OC`, the inhibition worked out at 1%.

For the compound `CC(=O)Nc1cc(-c2ccc(OC(F)(F)F)cc2)nc(-c2ccc(OC(F)(F)F)cc2)n1`, the inhibition came out at 1%.

`COc1ccc(/C=C/c2cc(NC(C)=O)nc(/C=C/c3ccc(OC)cc3)n2)cc1` returned an inhibition of 13%.

`COc1ccc(-c2cc(NC(C)=O)nc(-c3ccc(OC)cc3)n2)cc1` gave an inhibition of 4%.

For `COc1cccc(OC)c1-c1cc(NC(C)=O)nc(-c2c(OC)cccc2OC)n1`, the inhibition came out at 1%.

The compound `COc1ccc(OC)c(-c2cc(NC(C)=O)nc(-c3cc(OC)ccc3OC)n2)c1` displayed an inhibition of 17%.

The compound `COc1ccc(-c2cc(NC(C)=O)nc(-c3ccc(OC)c(OC)c3)n2)cc1OC` registered an inhibition of 5%.

Turning to `COc1cc(OC)cc(-c2cc(NC(C)=O)nc(-c3cc(OC)cc(OC)c3)n2)c1`, the inhibition worked out at 3%.

As to `COc1ccc(-c2cc(NC(C)=O)nc(-c3ccc(OC)cc3OC)n2)c(OC)c1`, the inhibition turned out to be 10%.

For the compound `COc1ccccc1-c1cc(NC(C)=O)nc(-c2ccccc2OC)n1`, the inhibition turned out to be 15%.
